Results as given in ChEMBL document CHEMBL3244426, “Synthesis and biological activities of ftorafur metabolites. 3'- and 4'-hydroxyftorafur” (1979).
In brackets after ≈: the same amount, converted by molar mass.

Experiments:
Type in all cases: functional
[1] = system: L1210; assay: In-vivo antitumor activity against mouse L1210 cells at 100 mg/kg relative to control
[2] = system: L1210; assay: In-vivo antitumor activity against mouse L1210 cells at 80 mg/kg relative to control
[3] = system: L1210; assay: In-vivo antitumor activity against mouse L1210 cells at 60 mg/kg relative to control
[4] = system: HeLa; assay: Inhibition of cell cycle traverse in human HeLa cells assessed as mitotic index at 200 ug/ml after 16 hrs; parameters: scale not given: the % may be the effect or the level left
Summary of the method: (§1)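 HeLa cells were plated at 3.5 × 10^5 per 35-mm dish in Eagle's MEM with 10% fetal calf serum and antibiotics the day before. They were then exposed to drug in the same medium with 0.05 µg/mL colcemid for 16 h. Cells were trypsinized, cytocentrifuged onto slides and fixed in 3:1 MeOH–AcOH. The read-out was the mitotic index, mitotic cells as a percentage of cells counted.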

[5] = system: HeLa; assay: Inhibition of cell cycle traverse in human HeLa cells assessed as mitotic index at 100 ug/ml after 16 hrs; parameters: scale not given: the % may be the effect or the level left; summary of the method: as §1
[6] = system: L1210; assay: In-vivo antitumor activity against mouse L1210 cells at 20 mg/kg relative to control
[7] = system: HeLa; assay: Inhibition of cell cycle traverse in human HeLa cells assessed as mitotic index at 50 ug/ml after 16 hrs; parameters: scale not given: the % may be the effect or the level left
Summary of the method: (§2)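 HeLa cells (3.5 × 10^5) plated the day before in Eagle's MEM with 10% fetal calf serum and antibiotics. Drug added in the same medium with colcemid 0.05 µg/mL, incubated about 16 h. Cells trypsinized, cytocentrifuged onto slides, fixed in 3:1 MeOH-AcOH. Mitotic and interphase cells counted; mitotic index = % of total. Lower index means greater inhibition of cell cycle traverse.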

[8] = system: HeLa; assay: Inhibition of cell cycle traverse in human HeLa cells assessed as mitotic index at 25 ug/ml after 16 hrs; parameters: scale not given: the % may be the effect or the level left; summary of the method: as §2
[9] = system: HeLa; assay: Inhibition of cell cycle traverse in human HeLa cells assessed as mitotic index at 12.5 ug/ml after 16 hrs; parameters: scale not given: the % may be the effect or the level left; summary of the method: as §2
[10] = system: HeLa; assay: Growth inhibition of human HeLa cells; settings: read-out: ID50

Structure (SMILES): O=c1[nH]c(=O)n([C@H]2C[C@@H](O)CO2)cc1F (relative stereo)
- T/C [1]: 114%
- T/C [2]: 91%
- T/C [3]: 106%
- Activity [4]: 44%
- Activity [5]: 63.3%

Structure (SMILES): O=c1[nH]cc(F)c(=O)[nH]1 [FLUOROURACIL]
- T/C [6]: 153%
- Activity [7]: 31.7%
- Activity [8]: 35.8%
- Activity [9]: 45.7%

Structure (SMILES): O=c1[nH]c(=O)n(C2CCCO2)cc1F (racemic) [TEGAFUR]
- T/C [2]: 102%
- Activity [4]: 36%
- Activity [5]: 60.3%
- ED50 [10]: 200 µg/mL (≈ 999 µM)

Structure (SMILES): O=c1[nH]c(=O)n([C@@H]2OCC[C@H]2O)cc1F (relative stereo)
- T/C [1]: 96%
- T/C [2]: 98%
- T/C [3]: 108%
- Activity [4]: 34.7%
- Activity [5]: 64%
